The list is not random: actives were taken first. Their share in the collection is about 1.8%.
APOBEC3A inh – human APOBEC3A DNA deaminase inhibition; recombinant A3A, FAM/TAMRA ssDNA deamination fluorescence; actives 0.41% (n = 330,000); inhibition, % at 20 µM; P31941; AID 493011;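 active = at least 40% inhibition at 20 µM here, with at most 30% in a related deaminase screen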;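 note: plate controls were A3A with DMSO for no effect and wells lacking A3A enzyme for full effect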
Target sequence (P31941 whole entry, looked up): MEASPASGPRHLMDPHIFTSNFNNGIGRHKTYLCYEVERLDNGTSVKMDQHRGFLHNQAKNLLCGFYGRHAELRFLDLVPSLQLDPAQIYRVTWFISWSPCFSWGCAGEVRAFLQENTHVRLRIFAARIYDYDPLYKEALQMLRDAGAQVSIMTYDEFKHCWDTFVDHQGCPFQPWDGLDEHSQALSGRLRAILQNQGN
PHOSPHO1 block – PHOSPHO1 (human) inhibition | Q8TCT1 | recombinant PHOSPHO1, absorbance phosphatase assay | inhibition, % at 13.3 µM | actives 1.1% (n = 290,000); in the data active = inhibition above about 60%
Target sequence (Q8TCT1 whole entry, looked up): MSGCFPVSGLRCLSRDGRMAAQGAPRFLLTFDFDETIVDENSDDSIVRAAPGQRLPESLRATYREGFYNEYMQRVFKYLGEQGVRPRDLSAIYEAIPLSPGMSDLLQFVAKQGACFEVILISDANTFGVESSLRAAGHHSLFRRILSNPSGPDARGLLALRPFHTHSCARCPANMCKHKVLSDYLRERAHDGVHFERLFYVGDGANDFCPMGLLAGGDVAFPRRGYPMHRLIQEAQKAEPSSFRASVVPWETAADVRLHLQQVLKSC
TbMetRS inhib – blocks T. brucei methionyl-tRNA synthetase activity. inhibition, % at 11.9 µM. purified T. brucei MetRS, ATP depletion, Kinase-Glo luminescence. actives 0.4% (n = 360,000);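 active = inhibition above a per-plate cutoff of the control wells' mean inhibition plus 3 SD, cut at about 5.5% in these data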;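 note: 0% = DMSO wells median and 100% = median of wells with control inhibitor compound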
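assay system = parasite MetRS enzyme | timing = 15 min preincubation, 2 h reaction, all 25 °C | evaluation = percent inhibition relative to median high and low control wells | medium = HEPES buffer containing pyrophosphatase, BSA, spermine, DTT | compound = single dose, 11.9 µM final nominal, 0.9% final DMSO | detection = Kinase-Glo luminescence, ATP depletion format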
pCIP destab – p/CIP protein destabilization; Q05BA5; F442A p/CIP-EGFP cells, EGFP fluorescence, 16 h; decrease of EGFP signal, % at 10 µM; actives 0.01% (n = 290,000); AID 1984;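 active = EGFP signal decrease of at least 30% at 10 µM or well 3 SD below plate mean, unless failing retest; inactive = the rest, including hits failing retest or dose response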
A3G deaminase – APOBEC3G (human) deaminase inhibition | inhibition, % at 20 µM | actives 0.28% (n = 330,000) | recombinant A3G, ssDNA deamination FAM/TAMRA fluorescence;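 active = inhibition of at least 40% at 20 µM, with no more than 30% in the related APOBEC3A deaminase screen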;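 note: plate controls were DMSO wells with A3G for no effect and wells lacking A3G enzyme for full effect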
An asterisk follows results filed as active; / = not tested or not shown.

SMILES	APOBEC3A inh	PHOSPHO1 block	TbMetRS inhib	pCIP destab	A3G deaminase
COc1cc(NC(=O)c2ccc(Cl)cc2)c(Cl)cc1NC(=O)c1cccnc1	-0.7	62.8*	0.0	-0.5	-4.8
COc1ccccc1Oc1ncnc2sccc12	-2.4	60.9*	-0.8	-5.6	-6.2
C=CCn1c(COc2ccc(F)cc2)nnc1SCC(=O)N1CC(=O)Nc2ccccc21	4.0	73.5*	-0.3	-9.5	-3.4
Cn1c(NC(=O)c2ccccc2F)c(-c2cccs2)c(=O)c2ccccc21	2.8	32.2	-1.4	-7.7	2.3
Cc1cc(C)n(-c2nc(NCCO)c3c4c(sc3n2)CCCC4)n1	-3.2	80.7*	-0.7	-1.9	-6.4
O=C(COc1ccc2ccccc2c1)N[C@@H](C(=O)O)c1ccc(O)cc1	-7.0	-10.9	-1.5	-15.5	-6.1
Cc1ccc(N(C(=O)Cn2nnc(-c3cccs3)n2)C(C(=O)NC2CCCC2)c2ccncc2)cc1 (stereo not given)	-1.4	60.5*	-0.1	-0.5	-3.5
CCCSc1nc(C)c(-c2csc(C(C#N)=C3CCCC3)n2)cc1C#N	35.5	74.3*	-0.3	0.8	33.1
COc1cc(CCC(=O)OCC(=O)Nc2ccccc2C#N)cc(OC)c1OC	1.8	12.4	-1.2	-12.1	0.5
Clc1cccc(-c2nnc3sc(-c4ccc5c(c4)OCO5)nn23)c1	/	75.4*	/	-0.1	/
O=C(CCN1C(=O)COc2ccccc21)NCCCN1CCCC1	-6.1	12.6	-1.2	-1.2	-5.7
Cc1[nH]c2ccc(Br)cc2c(=O)c1CN1CCOCC1	1.6	11.3	35.4*	0.5	-0.8
N/N=C1\CCCc2c1[nH]c1ccc([N+](=O)[O-])cc21	-3.6	88.2*	-0.8	3.8	10.6
CCc1n[nH]c(=S)n1/N=C/c1cc(Br)c(OC)cc1OC	-0.3	60.3*	-0.7	4.1	9.0
COc1ccc(Cn2c(CCC(=O)Nc3ccccc3OC)nc3cccnc32)cc1	-1.1	-14.1	-0.2	0.1	-3.3
O=C(Nc1ccccc1)C1=C[C@@H](C2CC2)C[C@@H](OCc2ccc(CO)cc2)O1	-4.9	30.4	-0.4	4.0	-10.5
O=C(N/C(=C\c1ccccc1)C(=O)N1CCOCC1)c1ccccc1Cl	1.5	62.6*	-0.2	-5.7	7.9
CCCCN1CC(COCc2ccccc2)Oc2cc(Br)ccc2S1(=O)=O (stereo not given)	/	/	-0.7	/	/
COc1ccc(Nc2nc3ccccc3n3nnnc23)cc1	1.1	16.2	-1.3	5.7	-5.6
O=C(NCc1ccccc1)C1=C[C@H](c2ccc(Br)cc2)C[C@H](OCCCCO)O1	-2.6	/	0.1	/	-3.6
C=CCCC(=O)NC1CC(C)(C)Cc2c1cnn2-c1ccc(OC)cc1 (stereo not given)	-0.5	40.3	-0.4	-3.1	-5.7
CC1(C)Cc2c(C#N)c(N)sc(=S)c2CO1	-2.9	79.5*	0.1	-7.0	30.2
CCCN1CCN(CCCNC(=O)C2CCN(c3nnc(-n4c(C)ccc4C)s3)CC2)CC1	-3.7	64.9*	-0.5	8.4	-5.8
COc1ccc(CN(CC2CCCO2)S(=O)(=O)c2ccc(C(=O)O)cc2)cc1OC (stereo not given)	-2.4	97.1*	-0.1	1.7	-4.1
CCC1(CC)NC(=O)N(CC(=O)OCC(=O)c2ccccc2OC)C1=O	0.7	/	-0.3	/	-1.9
SMILES	APOBEC3A inh	PHOSPHO1 block	TbMetRS inhib	pCIP destab	A3G deaminase
COc1ccccc1/C=C/C(=O)Nc1cccc(C(C)=O)c1	-0.5	68.6*	-0.6	5.2	-8.5
O=C(COc1ccc2c(c1)oc(=O)c1ccccc12)NCCCN1CCOCC1	5.1	27.3	0.0	7.6	20.7
Cc1ccc(S(=O)(=O)/N=C2/C=C(Sc3ncn[nH]3)C(=O)c3ccccc32)c(C)c1	/	75.9*	/	-3.5	/
O=C(O)c1c[nH]c(=S)n1-c1ccc(F)cc1	-2.0	103.6*	-0.4	4.8	1.4
COc1ccc(-c2[nH]ncc2CN(C)C(C)c2cccs2)c(F)c1 (stereo not given)	-1.2	39.7	-0.2	-14.8	-5.4
COc1ccc(C(=O)Nc2ccc(S(=O)(=O)Nc3ncccn3)cc2)cc1OC	-2.7	60.1*	-0.4	-4.6	-9.6
Fc1ccc(-c2nnc3sc(C4COc5ccccc5O4)nn23)cc1 (stereo not given)	-3.8	43.1	-0.8	5.0	-7.1

Assay outcomes (PubChem BioAssay)
